In data set [1] the target is T1, Tyrosine-protein kinase JAK2 (Homo sapiens, UniProt O60674). Put plainly: Inhibition of human JAK2 at 10 uM using KTFCGTPEYLAPEVRREPRILSEEEQEMFRDFDYIADWC as substrate after 40 mins in presence of [gamma-33P-ATP] by scintillation counting method relative to control.
The nature of data set [2]: Tmax in Sprague-Dawley rat at 10 mg/kg, po after 0.25 to 24 hrs by LC-MS/MS method. The class given is ADME, organism-based. As to conditions: in vivo. In outline: (§1)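 Male Sprague Dawley rats, 7–8 weeks old, n=4, fasted 16 h. Free base given at 10 mg/kg po as a corn oil suspension (5 mL/kg); a 5 mg/kg iv arm used 10% ethanol/90% PEG400. Plasma sampled 0.25–24 h, acetonitrile-precipitated with internal standard, and measured by LC-MS/MS. Parameters derived by non-compartmental analysis.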

In data set [3] the test system is Rattus norvegicus. The data set can be described thus: AUC (0 to infinity) in Sprague-Dawley rat at 10 mg/kg, po after 0.25 to 24 hrs by LC-MS/MS method. As to conditions: in vivo. On the set-up: dose 10 mg/kg, route oral, time infinity. The class given is ADME, organism-based. In outline:
(§2)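 Male Sprague Dawley rats, 7-8 weeks old, n=4 per group. IV dose 5 mg/kg free base in 10% ethanol/90% PEG400; oral dose 10 mg/kg as corn oil suspension after 16 h fast. Blood taken 0.08-24 h (IV) or 0.25-24 h (PO). Plasma diluted in acetonitrile with internal standard, analysed by LC-MS/MS, parameters by non-compartmental analysis.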

The nature of data set [4]: Oral bioavailability in Sprague-Dawley rat at 10 mg/kg after 0.25 to 24 hrs by LC-MS/MS method. It counts as ADME, organism-based. As to conditions: in vivo. The essentials: as §1
Data set [5] in a line: Half life in Sprague-Dawley rat at 5 mg/kg, iv after 0.08 to 24 hrs by LC-MS/MS method. As to conditions: in vivo. It counts as ADME, organism-based. The essentials:
as §2

Data set [6] deals with Rattus norvegicus. Put plainly: AUC (0 to infinity) in Sprague-Dawley rat at 5 mg/kg, iv after 0.08 to 24 hrs by LC-MS/MS method. The class given is ADME, organism-based. On the set-up: dose 5 mg/kg, time infinity, route intravenous. As to conditions: in vivo. The essentials:
as §2

The test system of data set [7] is Rattus norvegicus. The data set can be described thus: AUC (0 to t) in Sprague-Dawley rat at 5 mg/kg, iv after 0.08 to 24 hrs by LC-MS/MS method. It counts as ADME, organism-based. Also noted: time upper 24 hr, time lower 0.08 hr, dose 5 mg/kg, route intravenous. The following applies: in vivo. In outline: as §2
Data set [8] is described as follows: MRT in Sprague-Dawley rat at 5 mg/kg, iv after 0.08 to 24 hrs by LC-MS/MS method. The following applies: in vivo. The class given is ADME, organism-based. The essentials:
as §2

In data set [9] the test system is Rattus norvegicus. The data set can be described thus: Antiarthritic activity in adjuvant-induced SPF LEW/SsNSlc rat arthritis model assessed as paw thickness at 5 mg/kg, po qd measured on 14 days. It counts as functional. In outline:
(§3)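 Lewis rats were 10 weeks old after 2 weeks acclimation. Immunized s.c. at the tail base with 0.1 mL complete Freund's adjuvant containing 10 mg/mL heat-killed mycobacterium. From day 12 post-immunization (day 1), n=10 per group, oral dosing once daily for 14 days, vehicle corn oil. Clinical score and hind paw measured twice weekly.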

The subject of data set [10] is Rattus norvegicus. Put plainly: Antiarthritic activity in adjuvant-induced SPF LEW/SsNSlc rat arthritis model assessed as paw thickness at 10 mg/kg, po qd measured on day 14. It counts as functional. The essentials:
as §3

In data set [11] the test system is Rattus norvegicus. Put plainly: Antiarthritic activity in adjuvant-induced SPF LEW/SsNSlc rat arthritis model assessed as paw thickness at 20 mg/kg, po qd measured on day 14. It counts as functional. The essentials: as §3
The target in data set [12] is Tyrosine-protein kinase JAK1 (Homo sapiens, UniProt P23458). The data set can be described thus: Inhibition of human JAK1 using GEEPLYWSFPAKKK as substrate after 40 mins in presence of [gamma-33P-ATP] by scintillation counting method.
Chain of Tyrosine-protein kinase JAK1 (P23458 whole entry): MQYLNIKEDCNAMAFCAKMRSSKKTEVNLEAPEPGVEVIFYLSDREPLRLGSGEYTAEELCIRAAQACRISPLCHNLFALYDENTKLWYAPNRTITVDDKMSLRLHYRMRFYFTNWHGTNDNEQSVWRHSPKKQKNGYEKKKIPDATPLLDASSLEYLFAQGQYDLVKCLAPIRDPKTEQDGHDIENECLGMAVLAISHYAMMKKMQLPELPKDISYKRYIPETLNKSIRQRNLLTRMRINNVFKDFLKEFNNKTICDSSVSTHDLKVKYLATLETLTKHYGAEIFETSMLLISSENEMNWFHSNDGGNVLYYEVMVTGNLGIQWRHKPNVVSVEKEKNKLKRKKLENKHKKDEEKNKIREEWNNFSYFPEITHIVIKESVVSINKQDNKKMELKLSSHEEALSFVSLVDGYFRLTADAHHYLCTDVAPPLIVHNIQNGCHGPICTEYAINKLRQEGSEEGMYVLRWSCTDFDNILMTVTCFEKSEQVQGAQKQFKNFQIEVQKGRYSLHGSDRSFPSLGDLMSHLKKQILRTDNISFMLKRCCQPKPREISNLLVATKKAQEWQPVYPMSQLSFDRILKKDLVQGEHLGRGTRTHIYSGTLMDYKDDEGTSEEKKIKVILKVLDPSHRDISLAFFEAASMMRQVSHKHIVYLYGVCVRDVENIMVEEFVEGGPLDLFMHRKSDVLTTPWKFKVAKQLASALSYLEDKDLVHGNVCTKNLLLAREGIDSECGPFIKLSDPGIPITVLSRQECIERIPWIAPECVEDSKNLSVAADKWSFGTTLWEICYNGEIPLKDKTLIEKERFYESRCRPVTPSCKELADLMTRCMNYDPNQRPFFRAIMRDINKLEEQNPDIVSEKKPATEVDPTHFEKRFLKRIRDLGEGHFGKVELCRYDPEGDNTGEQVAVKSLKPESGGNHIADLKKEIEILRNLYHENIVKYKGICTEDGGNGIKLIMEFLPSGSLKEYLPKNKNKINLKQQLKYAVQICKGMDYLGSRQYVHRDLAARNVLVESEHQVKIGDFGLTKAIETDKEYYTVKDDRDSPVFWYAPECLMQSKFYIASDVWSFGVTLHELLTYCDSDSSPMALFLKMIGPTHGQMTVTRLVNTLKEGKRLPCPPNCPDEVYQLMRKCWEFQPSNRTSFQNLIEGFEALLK
Data set [13] has as its target T1, Tyrosine-protein kinase JAK2. The data set can be described thus: Inhibition of human JAK2 using KTFCGTPEYLAPEVRREPRILSEEEQEMFRDFDYIADWC as substrate after 40 mins in presence of [gamma-33P-ATP] by scintillation counting method.

This is an account of results in ChEMBL document CHEMBL4257478, “Design, synthesis and evaluation of (R)-3-(7-(methyl(7H-pyrrolo[2,3-d]pyrimidin-4-yl)amino)-5-azaspiro[2.4]heptan-5-yl)-3-oxopropanenitrile as a JAK1-selective inhibitor” (Medchemcomm, 2018).

Molecules are shown by their SMILES.

T1 sequence (O60674 whole entry): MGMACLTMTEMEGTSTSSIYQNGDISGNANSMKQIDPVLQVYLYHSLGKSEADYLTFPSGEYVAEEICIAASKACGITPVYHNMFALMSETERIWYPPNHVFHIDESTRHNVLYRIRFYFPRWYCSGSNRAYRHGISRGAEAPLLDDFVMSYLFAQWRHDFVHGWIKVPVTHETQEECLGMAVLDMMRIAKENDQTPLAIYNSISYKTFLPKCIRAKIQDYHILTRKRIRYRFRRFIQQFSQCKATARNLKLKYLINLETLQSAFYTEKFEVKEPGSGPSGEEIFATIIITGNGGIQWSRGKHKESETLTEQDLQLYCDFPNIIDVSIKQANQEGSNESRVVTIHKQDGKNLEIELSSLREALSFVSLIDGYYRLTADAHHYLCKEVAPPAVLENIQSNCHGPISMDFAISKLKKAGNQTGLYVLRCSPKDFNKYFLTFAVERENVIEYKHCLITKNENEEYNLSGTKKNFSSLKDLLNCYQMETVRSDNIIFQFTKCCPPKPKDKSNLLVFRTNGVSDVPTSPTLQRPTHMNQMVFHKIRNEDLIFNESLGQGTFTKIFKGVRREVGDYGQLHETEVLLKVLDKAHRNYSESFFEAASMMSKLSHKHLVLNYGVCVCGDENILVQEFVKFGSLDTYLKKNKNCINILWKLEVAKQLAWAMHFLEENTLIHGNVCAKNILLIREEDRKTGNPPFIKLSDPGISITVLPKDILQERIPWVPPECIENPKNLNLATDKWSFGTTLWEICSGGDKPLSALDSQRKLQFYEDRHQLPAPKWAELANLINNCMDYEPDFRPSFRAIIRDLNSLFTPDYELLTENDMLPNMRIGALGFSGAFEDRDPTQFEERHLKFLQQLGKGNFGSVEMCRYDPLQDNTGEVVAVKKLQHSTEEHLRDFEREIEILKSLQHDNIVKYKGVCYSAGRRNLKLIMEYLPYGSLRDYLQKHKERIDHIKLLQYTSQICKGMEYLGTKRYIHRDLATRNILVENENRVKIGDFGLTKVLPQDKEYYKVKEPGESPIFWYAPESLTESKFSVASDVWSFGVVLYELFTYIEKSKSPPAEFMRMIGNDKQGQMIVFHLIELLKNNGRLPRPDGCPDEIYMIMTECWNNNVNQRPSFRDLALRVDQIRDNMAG

As usually defined, the inhibition is the relative decrease from the control value, in per cent. As usually defined, the Tmax is the time from dosing to the highest level. Broadly, the AUC is the area under the concentration-time curve, a measure of exposure. High values mean high exposure, low ones low exposure. A word on the half-life: it is the time needed for the level to fall by half in the phase considered. Higher therefore signals slow decline. By MRT is commonly meant a mean duration of stay, worked out from the concentration-time curve. `CN(c1ncnc2[nH]ccc12)[C@H]1CN(C(=O)CC#N)CC12CC2`: the inhibition at 10 µM in data set [1] turned out to be 90%. Besides, the Tmax in data set [2] is 18 min. Also, the AUC in the data set on Rattus norvegicus [3] stood at 2100 ng·h/mL; with Rattus norvegicus [6] it was 920 ng·h/mL. The bioavailability in [4] was 110%. The compound also showed a half-life in [5] of 72 min. Also, in the data set with Rattus norvegicus [7], the AUCt was 900 ng·h/mL. The mean residence time MRT in [8] came out at 1.1 h. The values for the Activity in the data set with Rattus norvegicus [9], in the data set with Rattus norvegicus [10] and in the data set on Rattus norvegicus [11] were 10.33 mm, 10.21 mm and 10.2 mm, respectively.
Broadly, the IC50 is the concentration needed to halve the response being measured. For the compound `CCS(=O)(=O)N1C[C@H](N(C)c2ncnc3[nH]ccc23)C2(CC2)C1`, the IC50 in [12] worked out at 7.2 nM; in data set [13], 180 nM.
